The list is not random: actives were taken first. Their share in the collection is about 3.5%.
RGS4 inh – inhibitors of human RGS4; B-score at 10 µM; HEK293 M3R/RGS4 inducible, Fluo-4 calcium flux; hits give high values; triggered by carbachol at its EC20; hit rate 0.45% among 310,000; AID 463165; P49798;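 active = B-score, a plate-corrected calcium signal, over three deviations above library mean, with baseline fluorescence within five deviations of library mean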;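 also: RGS4 expression induced by doxycycline in cells with stable M3 receptor; B-score is computed from the integrated fluorescence ratio over baseline after carbachol; higher B-score means a larger calcium signal and so more RGS4 inhibition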
Target sequence (P49798 whole entry, looked up): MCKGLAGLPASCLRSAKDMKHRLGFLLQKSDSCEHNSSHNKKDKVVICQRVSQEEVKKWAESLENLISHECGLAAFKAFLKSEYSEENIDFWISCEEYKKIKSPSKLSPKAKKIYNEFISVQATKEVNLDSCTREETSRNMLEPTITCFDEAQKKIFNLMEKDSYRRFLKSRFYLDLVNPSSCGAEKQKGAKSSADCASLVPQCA
MrgX1 allo act – human MrgX1 positive allosteric modulation, primary screen; Q96LB2; MrgX1-HEK293, Fluo-4 calcium flux, FDSS; hits give high values; B-score at 10 µM; hit rate 0.63% among 310,000; AID 588675;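 active = plate-corrected calcium response at least 3 library SD above typical, normal starting fluorescence, not activating the receptor alone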;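 also: compound read alongside a low EC10 to EC30 dose of BAM8-22 agonist; peak minus trough fluorescence over baseline measured at the second addition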
Target sequence (Q96LB2 whole entry, looked up): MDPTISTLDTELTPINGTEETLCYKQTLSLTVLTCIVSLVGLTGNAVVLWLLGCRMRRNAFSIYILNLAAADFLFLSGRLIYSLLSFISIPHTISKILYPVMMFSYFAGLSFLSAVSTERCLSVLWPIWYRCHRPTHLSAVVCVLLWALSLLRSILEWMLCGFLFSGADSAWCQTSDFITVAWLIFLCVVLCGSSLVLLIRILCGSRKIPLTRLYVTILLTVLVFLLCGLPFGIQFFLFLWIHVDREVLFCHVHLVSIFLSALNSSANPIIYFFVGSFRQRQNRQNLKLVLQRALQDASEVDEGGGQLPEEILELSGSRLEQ
RGS4 act – potentiators or activators of RGS4; HEK293 M3R/inducible RGS4, carbachol calcium flux Fluo4; hits give low values; B-score at 10 µM; hit rate 0.92% among 310,000;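 active = B-score of the integrated calcium signal more than 4 SD below the library mean, with starting fluorescence not abnormally high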;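 also: negative B-score means reduced calcium response which marks RGS4 activation or potentiation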
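Detection: kinetic calcium fluorescence imaging with Fluo4-AM dye, 2 µM / Material: HEK293 cells with stable M3R and inducible RGS4 / Schedule: recording 10 s baseline at 1 Hz, 100 s post-agonist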
MrgX1 antag – blocks BAM8-22 activation of human MrgX1 receptor. Q96LB2. MRGX1-HEK293 calcium flux, Fluo-4, BAM8-22 antagonism; hits give low values. B-score at 10 µM. hit rate 1.3% among 310,000. AID 588676;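 active = calcium-response B-score plate-corrected more than 3 library SD below zero, starting fluorescence within 5 deviations, no agonist response on first addition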;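 also: peak minus trough fluorescence over baseline after final BAM8-22 challenge near maximal dose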
MrgX1 agonist – agonists of human MrgX1 receptor; MrgX1-HEK293 cells, Fluo-4 calcium fluorescence, agonist mode; hits give high values; B-score at 10 µM; hit rate 0.44% among 310,000; AID 588627;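 active = calcium response B-score plate-corrected fluorescence ratio at least 3 library SD, with starting fluorescence B-score inside 5 SD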
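System – MrgX1-expressing HEK293 cells · Incubation – cells plated overnight, dye loaded 0.5 h 37 °C, 0.5 h room temperature · Technique – kinetic Fluo-4 NW fluorescence of intracellular calcium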
RGS4 act valid – confirmation of RGS4 activators | shares compounds with RGS4 act | HEK293 M3R/RGS4 inducible, carbachol calcium flux Fluo4 | inhibition, % at 10 µM | hit rate 89% among 1,100;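 active = inhibition above 3 SD of the buffer control wells, cut at about 41% in these data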;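 also: signal is the integrated peak-minus-minimum Fluo4 fluorescence over baseline ratio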
M3R Ca counter – RGS4 activator counter-screen hit in non-induced cells | shares compounds with RGS4 act | HEK293 M3R non-induced RGS4, Fluo4 calcium flux; after carbachol challenge at its EC90 | inhibition, % at 10 µM | hit rate 82% among 1,100;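 active = inhibition exceeding 3 SD of buffer-only control wells, cut at about 26% in these data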;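 also: percent drop in integrated peak-minus-baseline over baseline Fluo4 ratio after carbachol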
Starred values were filed as active, the others as inactive; i = inactive; . = not tested or not shown.

SMILES | RGS4 inh | MrgX1 allo act | RGS4 act | MrgX1 antag | MrgX1 agonist | RGS4 act valid | M3R Ca counter
CCCCn1c(-c2csc(CCC)c2)n[nH]c1=S | i | i | -12* | i | i | 58* | 84*
CN(C)C/C=C/C(O)(c1ccccc1)c1ccccc1 | i | i | -9.3* | i | i | 93* | 75*
NC(=O)Cn1c(=O)n(CC(=O)N2CCCCC2)c(=O)c2sccc21 | i | i | i | i | i | . | .
C=CCn1c(SCCOc2ccccc2)nnc1C(C)NC(=O)c1ccccc1 (stereo unspecified) | i | i | i | i | i | . | .
O=C1c2cccc3c([N+](=O)[O-])ccc(c23)C(=O)N1CCc1ccccn1 | i | i | i | i | i | . | .
Cc1ccc2c(CN3CCN(Cc4ccc5c(c4)OCO5)CC3)cc(=O)oc2c1C | i | i | -8.7* | i | i | 0 | 0
CCOc1ccc2nc(SCc3ccc(C(=O)OC)o3)[nH]c2c1 | i | i | i | i | i | . | .
Fc1cccc(Cc2noc(CN3CCN(C4CCc5ccccc5C4)CC3)n2)c1 (stereo unspecified) | i | i | -7.7* | i | i | 92* | 89*
Cc1nc(CN2CCN(Cc3nc(C(c4ccccc4)c4ccccc4)no3)CC2)cs1 | i | i | -13* | i | i | 92* | 79*
O=C(NCCc1ccccc1)C(=O)NCC1CCCN1S(=O)(=O)c1ccccc1 (stereo unspecified) | i | i | -9.6* | i | i | 68* | 26*
O=C(COc1ccc(Br)cc1)NCCCNC(=O)c1ccncc1 | i | i | i | i | i | . | .
COc1ccccc1/C=C/CN1CCC(n2nccc2NC(=O)CCc2ccccc2)CC1 | i | i | -8.2* | i | i | 61* | 84*
CSc1cccc(NS(=O)(=O)c2cc(Br)cnc2N)c1 | i | i | -7.7* | i | i | 92* | 98*
CN(C)C(=O)COc1ccc2c(-c3ccccc3)cc(=O)oc2c1 | i | i | i | i | i | . | .
N#Cc1ccccc1OCCCN1CCC(Cc2ccccc2)CC1 | i | i | -8.7* | i | i | 82* | 39*
Cc1ccc(C(=O)Nc2ccc(CN3CCCCC3)cc2)c(C)c1 | i | i | -8.5* | i | i | 55* | 84*
CCOc1ccc(-c2nnn(CC(=O)N3CCCC3)n2)cc1OCC | i | i | i | i | i | . | .
O=c1/c(=C/c2ccccn2)sc2nc3ccccc3n12 | . | i | . | i | i | . | .
Cc1cc(C)c(NC(=S)N(CCc2ccncc2)C(C)C)c(C)c1 | i | i | i | i | i | . | .
O=C(NCCN1C(=O)CCC1=O)c1ccncc1 | i | i | i | i | i | . | .
CCOC(=O)C1=C(Cc2ccc(Cl)cc2)C(=O)c2ccccc2C1=O | i | i | -9.3* | -4.5* | i | 86* | 30*
C#CCN1C(=O)S/C(=C/c2cc(C)n(CC)c2C)C1=O | i | i | i | i | i | . | .
COC(=O)C1=C(C)NC(=S)N(C(C)=O)C1c1ccc(OC)c(OC)c1 (stereo unspecified) | i | i | i | i | i | . | .
COc1ccc(CCN(C)C(=O)c2oc3ccccc3c2C)cc1OC | i | i | i | i | i | . | .
CSc1nc2ccccc2n1Cc1c(Cl)cccc1Cl | i | i | -8.4* | i | i | 95* | 86*
SMILES | RGS4 inh | MrgX1 allo act | RGS4 act | MrgX1 antag | MrgX1 agonist | RGS4 act valid | M3R Ca counter
CN1CCN(C(=O)C2CCN(c3ncc(C(F)(F)F)cc3Cl)CC2)CC1 | i | i | -12* | i | i | 86* | 41*
Cc1cc(C)n(S(=O)(=O)c2ccc3ccccc3c2)n1 | i | i | -7.9* | i | i | 76* | 84*
COC(=O)C1=C(C)N(C)C(C)=C(C(=O)OC)C1c1ccncc1 | i | i | i | i | i | . | .
CCOC(=O)C(=CNc1cc(Cl)c(-c2ccco2)c(Cl)c1)C(=O)OCC | i | i | -7.8* | i | i | 82* | 84*
Cc1ccc(NS(=O)(=O)c2cc(Br)cnc2N)cc1C | i | i | -8* | i | i | 94* | 94*
Cc1ccc(C(=O)c2cnc3ccccc3c2-c2ccccc2)cc1 | i | i | -8.3* | i | i | 78* | 58*
Clc1ccc(OCCCCCN2CCCC2)c(Br)c1 | i | i | -8* | i | i | 89* | 84*
CC(C)=CCN1CCN(Cc2cn[nH]c2C2CCCCC2)CC1CCO (stereo unspecified) | i | i | i | i | i | . | .
Brc1cccc(OCCCCN2CCCCC2)c1 | i | i | -8.6* | i | i | 92* | 66*
N#CC(CO)(Cc1ccc(OC(F)F)cc1)c1nc2ccccc2[nH]1 (stereo unspecified) | i | i | i | i | i | . | .
O=C(O)c1ccc(N/N=C/c2cn(Cc3ccc(F)cc3)c3ccccc23)cc1 | i | i | i | i | i | . | .
O=C(c1ccc(-c2nc3ccccc3s2)o1)N1CCN(c2ccccc2O)CC1 | i | i | -8.3* | i | i | 86* | 53*
CC1=NN(c2ccccc2)C(=O)/C1=C/C=C/c1ccccc1 | i | i | i | i | i | . | .
O=C(O)/C=C/C(=O)Nc1ccc(S(=O)(=O)N2CCCC2)cc1 | i | i | i | i | i | . | .
O=C(COc1ccc(Cl)cc1Cl)N/N=C/c1cccnc1 | i | i | i | i | i | . | .
O=C(Nc1ccc2c(c1)CCCN2C(=O)c1ccccc1)c1ccccc1 | i | i | -9* | i | i | 62* | 0
CCCCn1c2ccccc2c2nnc(SCCN3CCCCC3)nc21 | i | . | -8.5* | . | . | 92* | 78*
O=C(CNC(=O)OCc1ccccc1)Oc1ccc2ccc(=O)oc2c1 | i | i | i | i | i | . | .

Assay outcomes as filed in PubChem.
